From ChEMBL document CHEMBL4325893, “Synthesis and antibacterial profiles of targeted triclosan derivatives” (2019)
Values after ≈ are worked out from the molar mass of the structure shown.

Tests used:
Aeromonas hydrophila = experiment: Antibacterial activity against Aeromonas hydrophila OCC 778 after 18 hrs; assay type: functional; details: OCC 778, 18 h
How it was run: (§1)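 Broth microdilution in Nutrient Broth No. 2; stocks in ethanol diluted to 0.01–128 µg/ml (triclosan) or 0.25–256 µg/ml (glycosides). Overnight 37 °C NB2 cultures diluted 1 in 10^4 in saline and added to the dilutions. Incubation at 37 °C with agitation, OD read every 15 min; MIC is the lowest concentration preventing any OD rise after 18 h.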

Citrobacter freundii [1] = experiment: Antibacterial activity against Citrobacter freundii OCC 851 after 18 hrs; assay type: functional; details: OCC 851, 18 h; how it was run: as §1
Cronobacter sakazakii = experiment: Antibacterial activity against Cronobacter sakazakii 29544 after 18 hrs; assay type: functional; details: Cronobacter sakazakii, 29544, 18 h; how it was run: as §1
Klebsiella aerogenes [2] = experiment: Antibacterial activity against Enterobacter aerogenes ATCC 13048 after 18 hrs; assay type: functional; details: ATCC 13048, 18 h; how it was run: as §1
[3] = Antibacterial activity against Enterobacter cloacae ATCC 13047 after 18 hrs; assay type: functional, Enterobacter cloacae subsp. cloacae; details: ATCC 13047, 18 h; how it was run: as §1
Escherichia coli [4] = experiment: Antibacterial activity against Escherichia coli ATCC 8739 after 18 hrs; assay type: functional; details: ATCC 8739, 18 h; how it was run: as §1
Escherichia coli [5] = experiment: Antibacterial activity against Escherichia coli ATCC 10536 after 18 hrs; assay type: functional; details: ATCC 10536, 18 h; how it was run: as §1
Escherichia coli [6] = experiment: Antibacterial activity against Escherichia coli ATCC 11775 after 18 hrs; assay type: functional; how it was run: as §1
Escherichia coli [7] = experiment: Antibacterial activity against Escherichia coli ATCC 25922 after 18 hrs; assay type: functional; details: ATCC 25922, 18 h; how it was run: as §1
Escherichia coli [8] = experiment: Antibacterial activity against Escherichia coli ATCC 35218 after 18 hrs; assay type: functional; details: ATCC 35218, 18 h; how it was run: as §1
Escherichia coli [9] = experiment: Antibacterial activity against Escherichia coli 700728 after 18 hrs; assay type: functional; details: Escherichia coli, 700728, 18 h; how it was run: as §1
Escherichia coli [10] = experiment: Antibacterial activity against Escherichia coli NCTC 13216 after 18 hrs; assay type: functional; details: NCTC 13216, 18 h; how it was run: as §1
Escherichia coli [11] = experiment: Antibacterial activity against Escherichia coli OCC 122 after 18 hrs; assay type: functional; details: OCC 122, 18 h; how it was run: as §1
Escherichia hermannii = experiment: Antibacterial activity against Escherichia hermannii 33650 after 18 hrs; assay type: functional; details: Atlantibacter hermannii, 33650, 18 h; how it was run: as §1
Hafnia alvei = experiment: Antibacterial activity against Hafnia alvei 13337 after 18 hrs; assay type: functional; details: Hafnia alvei, 13337, 18 h; how it was run: as §1
Klebsiella aerogenes [12] = experiment: Antibacterial activity against Klebsiella aerogenes NCTC 8167 after 18 hrs; assay type: functional; details: NCTC 8167, 18 h; how it was run: as §1
Klebsiella pneumoniae [13] = experiment: Antibacterial activity against Klebsiella pneumoniae ATCC 10031 after 18 hrs; assay type: functional; details: ATCC 10031, 18 h; how it was run: as §1
Proteus mirabilis = experiment: Antibacterial activity against Proteus mirabilis ATCC 12453 after 18 hrs; assay type: functional; details: ATCC 12453, 18 h; how it was run: as §1
Proteus vulgaris = experiment: Antibacterial activity against Proteus vulgaris OCC 195 after 18 hrs; assay type: functional; details: OCC 195, 18 h; how it was run: as §1
Pseudomonas aeruginosa = experiment: Antibacterial activity against Pseudomonas aeruginosa ATCC 27853 after 18 hrs; assay type: functional; details: ATCC 27853, 18 h; how it was run: as §1
Klebsiella pneumoniae [14] = experiment: Antibacterial activity against Klebsiella pneumoniae ATCC 13883 after 18 hrs; assay type: functional; details: ATCC 13883, 18 h; how it was run: as §1
Citrobacter freundii [15] = experiment: Antibacterial activity against Citrobacter freundii 8090 after 18 hrs; assay type: functional; details: Citrobacter freundii, 8090, 18 h; how it was run: as §1
Serratia marcescens = experiment: Antibacterial activity against Serratia marcescens OCC 217 after 18 hrs; assay type: functional; details: OCC 217, 18 h; how it was run: as §1
Bacillus cereus = experiment: Antibacterial activity against Bacillus cereus ATCC 14579 after 18 hrs; assay type: functional; details: ATCC 14579, 18 h; how it was run: as §1
Bacillus subtilis = experiment: Antibacterial activity against Bacillus subtilis NCTC 10073 after 18 hrs; assay type: functional; details: NCTC 10073, 18 h; how it was run: as §1
Enterococcus faecalis [16] = experiment: Antibacterial activity against Enterococcus faecalis ATCC 29212 after 18 hrs; assay type: functional; details: ATCC 29212, 18 h; how it was run: as §1
Enterococcus faecalis [17] = experiment: Antibacterial activity against Enterococcus faecalis ATCC 33186 after 18 hrs; assay type: functional; details: ATCC 33186, 18 h; how it was run: as §1
Enterococcus faecium = experiment: Antibacterial activity against Enterococcus faecium ATCC 19434 after 18 hrs; assay type: functional; details: ATCC 19434, 18 h; how it was run: as §1

SMILES: OC[C@H]1O[C@H](Oc2cc(Cl)ccc2Oc2ccc(Cl)cc2Cl)[C@@H](O)[C@@H](O)[C@@H]1O
- MIC (Aeromonas hydrophila): > 256 µg/mL
- MIC (Citrobacter freundii [1]): 64 µg/mL (≈ 142 µM)
- MIC (Cronobacter sakazakii): 128 µg/mL (≈ 283 µM)
- MIC (Klebsiella aerogenes [2]): 32 µg/mL (≈ 70.8 µM)
- MIC [3]: 8 µg/mL (≈ 17.7 µM)
- MIC (Escherichia coli [4]): 4 to 64 µg/mL (≈ 8.86 to 142 µM)
- MIC (Escherichia coli [5]): 4 to 64 µg/mL (≈ 8.86 to 142 µM)
- MIC (Escherichia coli [6]): 4 to 64 µg/mL (≈ 8.86 to 142 µM)
- MIC (Escherichia coli [7]): 4 to 64 µg/mL (≈ 8.86 to 142 µM)
- MIC (Escherichia coli [8]): 4 to 64 µg/mL (≈ 8.86 to 142 µM)
- MIC (Escherichia coli [9]): 4 to 64 µg/mL (≈ 8.86 to 142 µM)
- MIC (Escherichia coli [10]): 4 to 64 µg/mL (≈ 8.86 to 142 µM)
- MIC (Escherichia coli [11]): 4 to 64 µg/mL (≈ 8.86 to 142 µM)
- MIC (Escherichia hermannii): 16 µg/mL (≈ 35.4 µM)
- MIC (Hafnia alvei): 4 µg/mL (≈ 8.86 µM)
- MIC (Klebsiella aerogenes [12]): 32 µg/mL (≈ 70.8 µM)
- MIC (Klebsiella pneumoniae [13]): 4 µg/mL (≈ 8.86 µM)
- MIC (Proteus mirabilis): 16 µg/mL (≈ 35.4 µM)
- MIC (Proteus vulgaris): 32 µg/mL (≈ 70.8 µM)
- MIC (Pseudomonas aeruginosa): > 256 µg/mL
- MIC (Klebsiella pneumoniae [14]): 4 µg/mL (≈ 8.86 µM)
- MIC (Citrobacter freundii [15]): 64 µg/mL (≈ 142 µM)
- MIC (Serratia marcescens): > 256 µg/mL
- MIC (Bacillus cereus): 256 µg/mL (≈ 567 µM)
- MIC (Bacillus subtilis): 128 µg/mL (≈ 283 µM)
- MIC (Enterococcus faecalis [16]): 256 µg/mL (≈ 567 µM)
- MIC (Enterococcus faecalis [17]): 256 µg/mL (≈ 567 µM)
- MIC (Enterococcus faecium): 256 µg/mL (≈ 567 µM)
